Results gathered from unrelated publications.
Lines come from different studies, so protocols differ. Converted amounts (≈) assume the structure as drawn.
Organism: Mycobacterium tuberculosis
Observed: microbial growth

| SMILES | method | strain | time | quantity | value |
| --- | --- | --- | --- | --- | --- |
| Cc1cccc(NC(=O)c2sc3nc(-c4ccco4)cc(C(F)(F)F)c3c2N)c1C | – | H37RV | – | IC50 | > 100 µM |
| FC(F)(F)c1ccc(CCNc2cc(-c3cccs3)nc3nncn23)cc1 | – | H37RV | – | MIC | 0.31 µM |
| COc1ccc(-c2cc(C(F)(F)F)c3c(N)c(C(=O)N4CCC4)sc3n2)cc1 | – | H37RV | – | IC50 | > 100 µM |
| CNC(=O)c1cc(C(F)F)ccc1OCCc1cccc(F)c1 | – | – | – | IC50 | 0.73 µM |
| Cc1nnc2nc(-c3ccccn3)cc(NCCc3ccc(Cl)cc3)n12 | – | H37RV | – | MIC | 24 µM |
| CCCCCCC#Cc1cncc(-c2nnc(SCCCn3ccc(=O)[nH]c3=O)n2C)c1 | resazurin | ERDMAN | – | IC50 | 25 µM |
| NNC(=O)c1ccncc1 | – | H37RV | – | MIC50 | 0.56 µg/mL (≈ 4.08 µM) |
| Nc1c(C(=O)Nc2ccccc2C(F)(F)F)sc2nc(-c3ccccc3)cc(C(F)(F)F)c12 | – | H37RV | – | IC50 | > 100 µM |
| NNC(=O)c1ccncc1 | – | H37RA | – | MIC90 | 0.34 µM |
| CCN(CC)C(=O)c1sc2ncccc2c1N | – | H37RV | – | IC50 | > 100 µM |
| O=c1c2cc(C(F)(F)F)ncc2[nH]c(=S)n1Cc1cccnc1 | – | H37RV | – | MIC90 | 45.5 µM |
| CCCCCCC#Cc1cncc(-c2nnc(SCc3ccc([N+](=O)[O-])o3)n2CCO)c1 | resazurin | ERDMAN | – | IC50 | 1.3 µM |
| N#Cc1cc2c(=O)n(Cc3cccnc3)c(=S)[nH]c2cn1 | – | H37RV | – | MIC90 | 85.8 µM |
| CC(=O)c1ccc(OCCc2cccc(F)c2)c(C(N)=O)c1 | – | – | – | IC50 | 1.3 µM |
| CCCCCCC#Cc1cncc(-c2nnc(SCc3cc([N+](=O)[O-])cc([N+](=O)[O-])c3)n2CCO)c1 | resazurin | ERDMAN | – | IC50 | 1.4 µM |
| O=c1c2cc(Cl)c(CF)cc2[nH]c(=S)n1Cc1cccnc1 | – | H37RV | – | MIC90 | 6.72 µM |
| CCc1cc(=O)c2c(OCC(O)CN3CCC(C)CC3)c3ccoc3c(OC)c2o1 (centres unmarked) | resazurin | – | 21 days | MIC | 32 µg/mL |
| Clc1ccc(CCNc2cc(-c3ccco3)nc3nncn23)cc1 | – | H37RV | – | MIC | 4.8 µM |
| O=C(O)c1cc2[nH]c(=S)n(Cc3cccnc3)c(=O)c2cc1Cl | – | H37RV | – | MIC90 | > 100 µM |

| SMILES | method | strain | time | quantity | value |
| --- | --- | --- | --- | --- | --- |
| CCCCCCC#Cc1cncc(-c2nnc(SC[C@H]3O[C@@H](n4ccc(=O)[nH]c4=O)[C@H](O)[C@@H]3O)n2CCCN)c1 | resazurin | ERDMAN | – | IC50 | > 200 µM |
| CCc1cc(=O)c2c(OCC3CO3)c3ccoc3c(OC)c2o1 (centres unmarked) | resazurin | H37RV | 21 days | MIC | 128 µg/mL |
| Cc1ccc(CCNc2cc(-c3nccs3)nc3nncn23)cc1 | – | H37RV | 5 days | MIC | 32 µM |
| CCCCCCC#Cc1cncc(-c2nnc(SCc3cc([N+](=O)[O-])cc([N+](=O)[O-])c3)n2C2CCNCC2)c1 | resazurin | ERDMAN | – | IC50 | 2.6 µM |
| COC(=O)OCc1cc2[nH]c(=S)n(Cc3cccnc3)c(=O)c2cc1Cl | – | H37RV | – | MIC90 | 3.42 µM |
| Clc1cccc(CCOc2cc(-c3ccccn3)nc3ncnn23)c1 | – | H37RV | – | MIC | > 100 µM |
| Nc1c(C(=O)N2CCOCC2)sc2nc(Cl)ccc12 | – | H37RV | – | IC50 | > 100 µM |
| NNC(=O)c1ccncc1 | resazurin | – | 21 days | MIC | 0.5 µg/mL |
| COCCNC(=O)c1sc2nc(-c3ccc(OC)cc3)cc(C(F)(F)F)c2c1N | – | H37RV | – | IC50 | > 100 µM |
| CCc1ccc(CCNc2cc(-c3ccco3)nc3nncn23)cc1 | – | H37RV | – | MIC | 0.43 µM |
| Nc1c(C(=O)Nc2cccnc2)sc2nc(-c3ccccc3)cc(C(F)(F)F)c12 | – | H37RV | – | IC50 | > 100 µM |
| Cc1ccc(CCNc2cc(-c3ccc(C)o3)nc3nncn23)cc1 | – | H37RV | – | MIC | 0.36 µM |
| NCC[C@H](O)C(=O)N[C@@H]1C[C@H](N)[C@@H](O[C@H]2O[C@H](CN)[C@@H](O)[C@H](O)[C@H]2O)[C@H](O)[C@H]1O[C@H]1O[C@H](CO)[C@@H](O)[C@H](N)[C@H]1O | – | H37RV | – | MIC90 | 3.3 µg/mL |
| CN(C)C(=O)OCc1cc2[nH]c(=S)n(Cc3cncnc3)c(=O)c2cc1Cl | – | H37RV | – | MIC90 | > 100 µM |
| Cc1ccc(-c2cc(NCCc3ccc(C(F)(F)F)cc3)n3cnnc3n2)o1 | – | H37RV | – | IC90 | 370 nM |
| CN(C)Cc1cc2[nH]c(=S)n(Cc3cccnc3)c(=O)c2cc1Cl | – | H37RV | – | MIC90 | > 100 µM |
| CO[C@H]1/C=C/O[C@@]2(C)Oc3c(C)c(O)c4c(O)c(c(/C=N/N5CCN(C)CC5)c(O)c4c3C2=O)NC(=O)/C(C)=C\C=C\[C@H](C)[C@H](O)[C@@H](C)[C@@H](O)[C@@H](C)[C@H](OC(C)=O)[C@@H]1C | – | – | – | MIC50 | 0.01 µg/mL (≈ 0.0122 µM) |
| COc1ccc(-c2cc(C(F)(F)F)c3c(N)c(C(=O)N4CC(F)(F)C4)sc3n2)cc1 | – | H37RV | – | IC50 | > 50 µM |
| COC(=O)c1cc2[nH]c(=S)n(Cc3cccnc3)c(=O)c2cc1Cl | – | H37RV | – | MIC90 | > 100 µM |
